According to ChEMBL document CHEMBL2046296, “Synthesis and antidepressant activity of arylalkanol-piperidine derivatives as triple reuptake inhibitors” (Eur J Med Chem, 2012):
pIC50: −log10 of the molar value.

Columns and labels:
[1] = target: Beta-1 adrenergic receptor (Homo sapiens) (UniProt P08588); assay: Displacement of [3H](-)CGP12177 beta1 adrenergic receptor at 10 uM
Summary of the method: (§1)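 Radioligand binding panel run by a contract lab (CEREP). Percent inhibition of specific radioligand binding was measured at a single primary test concentration of 10.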

[2] = target: Adrenergic receptor alpha-1 (Rattus norvegicus) (UniProt P15823+P23944+P43140); assay: Displacement of [3H]Prazosin from rat alpha1 adrenergic receptor at 10 uM after 60 mins by liquid scintillation counting; summary of the method: as §1
Mus musculus [3] = assay: Antidepressant activity in mouse assessed as decrease in immobility at 20 mg/kg, po administered 30 mins prior to testing by tail suspension test relative to vehicle control; format: functional; design: scale not given: the % may be the effect or the level left
Summary of the method: (§2)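 Oral doses of 10–50 mg/kg (three doses) were given once, 30 min before testing. Mice were hung by adhesive tape 1 cm from the tail tip, 75 cm above the tabletop. Immobility was recorded for 5 min, scored blind, 10–12 mice per group, against vehicle controls. One-way ANOVA with Scheffe post hoc test; p<0.05 significant.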

[4] = target: Sodium-dependent dopamine transporter (Homo sapiens, UniProt Q01959); assay: Inhibition of [3H]dopamine uptake at human DAT expressed in HEK293 cells after 10 mins by scintillation counting
[5] = target: Histamine H1 receptor (Cavia porcellus) (UniProt P31389); assay: Displacement of [3H]Pyrilamin from guinea pig histamine H1 receptor at 10 uM after 10 mins by liquid scintillation counting; summary of the method: as §1
D(1A) dopamine receptor [6] = target: T1, D(1A) dopamine receptor (Homo sapiens, UniProt P21728); assay: Displacement of [3H]SCH23390 from dopamine D1 receptor at 10 uM; summary of the method: as §1
D(1A) dopamine receptor [7] = target: T1, D(1A) dopamine receptor; assay: Displacement of [3H]SCH23390 from dopamine D1 receptor
Summary of the method: (§3)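 A primary screen at a single concentration was run first; compounds giving >80% inhibition of radioligand binding went on to full concentration–response curves to obtain IC50 (CEREP contract assay).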

[8] = target: T2, Muscarinic acetylcholine receptor M2 (Homo sapiens) (UniProt P08172); assay: Displacement of [3H]AF-DX384 from M2 receptor at 10 uM; summary of the method: as §1
T2 sequence (whole entry): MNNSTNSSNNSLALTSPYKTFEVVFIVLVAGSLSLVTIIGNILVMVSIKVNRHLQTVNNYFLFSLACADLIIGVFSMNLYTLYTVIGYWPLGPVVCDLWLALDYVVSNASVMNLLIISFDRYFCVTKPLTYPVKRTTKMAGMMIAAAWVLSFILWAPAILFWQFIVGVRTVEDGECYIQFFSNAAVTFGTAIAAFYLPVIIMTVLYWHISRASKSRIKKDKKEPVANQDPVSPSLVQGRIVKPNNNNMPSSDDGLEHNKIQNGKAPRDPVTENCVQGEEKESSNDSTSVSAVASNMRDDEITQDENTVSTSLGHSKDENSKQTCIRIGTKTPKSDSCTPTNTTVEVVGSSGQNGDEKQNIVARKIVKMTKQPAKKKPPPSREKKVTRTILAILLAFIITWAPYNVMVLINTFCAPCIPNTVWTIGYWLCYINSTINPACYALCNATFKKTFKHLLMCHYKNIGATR

[9] = target: 5-hydroxytryptamine receptor 6 (Homo sapiens) (UniProt P50406); assay: Displacement of [3H]LSD from human recombinant 5HT6 receptor expressed in HEK293 cells at 10 uM after 60 mins by liquid scintillation counting; format: cell-based; summary of the method: as §1
[10] = target: Beta-2 adrenergic receptor (Homo sapiens) (UniProt P07550); assay: Displacement of [3H](-)CGP12177 beta2 adrenergic receptor at 10 uM; summary of the method: as §1
[11] = target: 5-hydroxytryptamine receptor 2B (Homo sapiens) (UniProt P41595); assay: Displacement of [3H]Mesulergine from human recombinant 5HT2B receptor expressed in CHO cells at 10 uM after 30 mins by liquid scintillation counting; format: cell-based; summary of the method: as §1
[12] = AUC (0 to infinity) in Sprague-Dawley rat at 1 mg/kg, iv; format: ADME, organism-based; design: time infinity, dose 1 mg/kg, route intravenous; conditions: plasma
Summary of the method: (§4)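 Male SD rats, three per group, fasted overnight until 6 h after dosing, were given a single 1 mg/kg iv dose into the femoral vein. Blood was sampled at 5, 15 and 30 min and at 1, 2, 4 and 6 h. Plasma was stored frozen and assayed by LC/MS/MS.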

[13] = Elimination half life in Sprague-Dawley rat at 1 mg/kg, iv; format: ADME, organism-based; design: dose 1 mg/kg, route intravenous; conditions: in vivo, read-out: beta t1/2 (converted); summary of the method: as §4
[14] = Oral bioavailability in Sprague-Dawley rat at 10 mg/kg; format: ADME, organism-based; conditions: in vivo
Summary of the method: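 Bioavailability in male SD rats (n=3 per group, fasted overnight to 6 h post-dose) came from a 10 mg/kg oral dose and a 1 mg/kg iv dose via the femoral vein. Plasma drug levels over time were measured by LC/MS/MS.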

Mus musculus [15] = assay: Antidepressant activity in po dosed mouse assessed as decrease in immobility administered 30 mins prior to testing by tail suspension test relative to vehicle control; format: functional, organism-based; summary of the method: as §2
[16] = Tmax in Sprague-Dawley rat at 10 mg/kg, po; format: ADME, organism-based; design: dose 10 mg/kg, route oral; conditions: in vivo
Summary of the method: (§5)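 Male SD rats, three per group, fasted overnight until 6 h post-dose, received a single oral dose of 10 mg/kg. Heparinized blood was drawn at 5, 15 and 30 min and at 1, 2, 4, 6, 8, 12 and 24 h. Plasma was frozen and analysed by LC/MS/MS for Cmax, Tmax, terminal t1/2 and AUC0-inf.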

[17] = AUC (0 to infinity) in Sprague-Dawley rat at 10 mg/kg, po; format: ADME, organism-based; design: time infinity, dose 10 mg/kg, route oral; conditions: plasma; summary of the method: as §5
[18] = Cmax in Sprague-Dawley rat at 1 mg/kg, iv; format: ADME, organism-based; design: dose 1 mg/kg, route intravenous; conditions: in vivo; summary of the method: as §4
[19] = Elimination half life in Sprague-Dawley rat at 10 mg/kg, po; format: ADME, organism-based; design: dose 10 mg/kg, route oral; conditions: in vivo, read-out: beta t1/2 (converted); summary of the method: as §5
[20] = Cmax in Sprague-Dawley rat at 10 mg/kg, po; format: ADME, organism-based; design: dose 10 mg/kg, route oral; conditions: in vivo; summary of the method: as §5
[21] = target: Adrenergic receptor alpha-1 (Rattus norvegicus, UniProt P15823+P23944+P43140); assay: Displacement of [3H]Prazosin from rat alpha1 adrenergic receptor after 60 mins by liquid scintillation counting; summary of the method: as §3

Chain of 5-hydroxytryptamine receptor 2B (Homo sapiens) (P41595 whole entry): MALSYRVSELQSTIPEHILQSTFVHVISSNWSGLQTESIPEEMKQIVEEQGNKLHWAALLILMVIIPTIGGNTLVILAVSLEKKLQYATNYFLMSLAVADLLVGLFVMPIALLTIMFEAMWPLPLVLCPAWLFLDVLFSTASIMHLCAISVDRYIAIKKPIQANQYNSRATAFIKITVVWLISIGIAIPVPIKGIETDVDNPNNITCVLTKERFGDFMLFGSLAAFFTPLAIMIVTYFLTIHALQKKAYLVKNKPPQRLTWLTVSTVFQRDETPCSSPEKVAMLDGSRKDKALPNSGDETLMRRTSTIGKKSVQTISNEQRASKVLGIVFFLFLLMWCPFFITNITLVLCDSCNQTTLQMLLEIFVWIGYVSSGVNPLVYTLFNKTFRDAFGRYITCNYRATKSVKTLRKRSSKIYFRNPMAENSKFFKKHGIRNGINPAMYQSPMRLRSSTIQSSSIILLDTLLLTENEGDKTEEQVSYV
Chain of Sodium-dependent dopamine transporter (Q01959 whole entry): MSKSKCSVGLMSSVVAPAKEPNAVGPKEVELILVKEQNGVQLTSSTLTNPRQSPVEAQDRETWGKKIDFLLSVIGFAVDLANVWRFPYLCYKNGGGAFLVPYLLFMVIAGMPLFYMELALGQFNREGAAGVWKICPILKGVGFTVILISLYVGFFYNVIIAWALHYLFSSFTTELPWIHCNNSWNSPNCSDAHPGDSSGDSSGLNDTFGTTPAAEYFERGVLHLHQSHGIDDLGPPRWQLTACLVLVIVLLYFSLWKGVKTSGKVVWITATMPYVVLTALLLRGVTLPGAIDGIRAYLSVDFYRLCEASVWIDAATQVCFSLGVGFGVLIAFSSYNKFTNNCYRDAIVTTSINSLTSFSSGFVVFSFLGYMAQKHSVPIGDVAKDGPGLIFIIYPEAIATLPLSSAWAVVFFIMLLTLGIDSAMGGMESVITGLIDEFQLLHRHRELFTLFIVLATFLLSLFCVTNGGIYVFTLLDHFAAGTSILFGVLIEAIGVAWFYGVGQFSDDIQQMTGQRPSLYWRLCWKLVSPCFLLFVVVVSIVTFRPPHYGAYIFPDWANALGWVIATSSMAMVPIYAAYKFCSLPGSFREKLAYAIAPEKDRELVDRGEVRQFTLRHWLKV
Chain of 5-hydroxytryptamine receptor 6 (Homo sapiens) (P50406 whole entry): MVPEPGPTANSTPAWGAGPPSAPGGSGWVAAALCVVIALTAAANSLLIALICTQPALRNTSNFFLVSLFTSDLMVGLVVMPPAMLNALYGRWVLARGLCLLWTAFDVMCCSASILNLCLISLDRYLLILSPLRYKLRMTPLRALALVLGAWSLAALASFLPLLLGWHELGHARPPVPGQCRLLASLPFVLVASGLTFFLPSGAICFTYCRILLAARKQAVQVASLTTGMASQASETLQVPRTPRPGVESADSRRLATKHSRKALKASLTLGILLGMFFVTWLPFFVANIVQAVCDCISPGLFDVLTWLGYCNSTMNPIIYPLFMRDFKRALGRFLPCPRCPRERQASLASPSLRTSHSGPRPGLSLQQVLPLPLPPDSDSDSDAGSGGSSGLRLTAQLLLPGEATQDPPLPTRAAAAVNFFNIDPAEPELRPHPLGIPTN
T1 sequence (P21728 whole entry): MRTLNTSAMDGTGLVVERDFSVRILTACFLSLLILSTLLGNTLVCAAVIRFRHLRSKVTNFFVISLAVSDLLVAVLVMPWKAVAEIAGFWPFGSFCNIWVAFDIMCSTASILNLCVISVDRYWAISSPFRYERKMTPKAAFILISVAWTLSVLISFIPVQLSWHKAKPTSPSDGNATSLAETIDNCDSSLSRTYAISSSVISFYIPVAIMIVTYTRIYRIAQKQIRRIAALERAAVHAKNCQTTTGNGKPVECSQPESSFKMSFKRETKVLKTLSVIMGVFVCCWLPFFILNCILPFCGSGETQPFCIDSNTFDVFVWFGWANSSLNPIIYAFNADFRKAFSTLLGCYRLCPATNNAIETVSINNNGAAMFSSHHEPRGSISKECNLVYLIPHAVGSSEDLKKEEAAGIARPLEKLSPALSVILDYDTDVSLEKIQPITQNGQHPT
Chain of Histamine H1 receptor (Cavia porcellus) (P31389 whole entry): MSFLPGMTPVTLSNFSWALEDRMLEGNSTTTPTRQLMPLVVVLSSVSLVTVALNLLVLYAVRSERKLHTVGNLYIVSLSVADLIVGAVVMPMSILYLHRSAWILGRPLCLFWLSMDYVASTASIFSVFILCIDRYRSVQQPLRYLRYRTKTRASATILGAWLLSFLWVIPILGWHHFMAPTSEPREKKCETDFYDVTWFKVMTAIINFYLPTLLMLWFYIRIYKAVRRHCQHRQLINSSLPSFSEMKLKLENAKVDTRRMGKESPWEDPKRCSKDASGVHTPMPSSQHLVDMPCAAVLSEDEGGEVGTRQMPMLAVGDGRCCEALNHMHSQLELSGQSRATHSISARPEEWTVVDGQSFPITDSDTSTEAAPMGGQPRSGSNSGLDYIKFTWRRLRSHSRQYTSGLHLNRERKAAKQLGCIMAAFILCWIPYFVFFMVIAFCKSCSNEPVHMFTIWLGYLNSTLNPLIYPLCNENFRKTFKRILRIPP
Chain of Beta-2 adrenergic receptor (Homo sapiens) (P07550 whole entry, looked up): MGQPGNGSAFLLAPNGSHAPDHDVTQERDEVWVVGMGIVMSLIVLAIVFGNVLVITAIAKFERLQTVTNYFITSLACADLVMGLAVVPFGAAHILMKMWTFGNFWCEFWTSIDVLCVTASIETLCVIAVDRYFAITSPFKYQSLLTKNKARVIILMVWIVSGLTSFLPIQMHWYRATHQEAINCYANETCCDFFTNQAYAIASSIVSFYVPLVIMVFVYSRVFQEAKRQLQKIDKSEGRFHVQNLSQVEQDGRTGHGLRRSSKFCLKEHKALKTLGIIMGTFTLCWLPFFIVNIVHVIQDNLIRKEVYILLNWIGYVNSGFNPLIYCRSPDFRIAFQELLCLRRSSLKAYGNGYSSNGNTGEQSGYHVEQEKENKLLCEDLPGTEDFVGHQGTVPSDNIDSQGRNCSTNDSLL
Chain of Beta-1 adrenergic receptor (Homo sapiens) (P08588 whole entry, looked up): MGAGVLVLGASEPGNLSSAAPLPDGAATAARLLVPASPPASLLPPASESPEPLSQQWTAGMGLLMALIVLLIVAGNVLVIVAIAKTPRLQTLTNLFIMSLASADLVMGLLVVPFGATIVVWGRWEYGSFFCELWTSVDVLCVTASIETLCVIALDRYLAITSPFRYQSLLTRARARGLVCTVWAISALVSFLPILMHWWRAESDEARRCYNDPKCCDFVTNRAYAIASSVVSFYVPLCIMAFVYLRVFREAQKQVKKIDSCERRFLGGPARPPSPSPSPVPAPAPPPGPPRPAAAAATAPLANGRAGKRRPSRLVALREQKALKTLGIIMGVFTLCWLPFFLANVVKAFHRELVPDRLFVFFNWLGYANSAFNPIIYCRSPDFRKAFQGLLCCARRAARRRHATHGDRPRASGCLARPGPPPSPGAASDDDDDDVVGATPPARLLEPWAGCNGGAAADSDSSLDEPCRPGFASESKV

Row | inhibition [1] [%] | inhibition [2] [%] | pIC50 [4] | inhibition [5] [%] | inhibition (D(1A) dopamine receptor [6]) [%] | inhibition [8] [%] | inhibition [9] [%] | inhibition [10] [%] | inhibition [11] [%] | AUC(0-inf) [12] [ng·h/mL] | half-life [13] [h] | bioavailability [14] [%] | Tmax [16] [h] | AUC(0-inf) [17] [ng·h/mL] | Cmax [18] [ng/mL] | half-life [19] [h] | Cmax [20] [ng/mL] | SMILES | Activity (Mus musculus [3]) [%] | Activity (Mus musculus [15]) | also measured
1 | 41.2 | 0.8 | 6.31 | 0.1 | 85.6 | 6.5 | 53.7 | 16.7 | 6.1 | – | – | – | – | – | – | – | – | OC(CCN1CC=C(Cc2ccccc2)CC1)c1cc2ccccc2s1 (racemic) | 21 | – | pIC50 (D(1A) dopamine receptor [7]): 5.02
2 | 33.4 | 51.2 | 6.25 | 45.3 | 35.6 | 3.7 | 16.8 | 49.8 | 14.5 | 1020 | 2.5 | 55.8 | 0.5 | 5720 | 653 | 3.5 | 923 | OC(CCN1CC=C(Cc2ccccc2)CC1)c1csc2ccccc12 (racemic) | 51 | Dose-dependent effect | –
3 | 46.7 | 45.6 | 6.46 | 10.6 | 27.1 | 12.9 | -0.9 | 28.5 | – | – | – | – | – | – | – | – | – | COc1ccc2cc(C(O)CCN3CC=C(Cc4ccccc4)CC3)ccc2c1Cl (racemic) | 42 | Dose-dependent effect | –
4 | 15.3 | 84.3 | 6.25 | 12.5 | 47.9 | 16.5 | 14.8 | 14.7 | 4.9 | 1230 | 2.3 | 44.1 | 0.7 | 5440 | 750 | 2.9 | 897 | OC(CCN1CCC(O)(Cc2ccccc2)CC1)c1ccc(Cl)c(Cl)c1 (racemic) | 42 | Dose-dependent effect | IC50 [21]: 8000 nM
5 | 58.9 | 35.6 | 6.16 | 31.2 | 33.3 | 7.9 | 1.9 | 62.3 | 33.5 | – | – | – | – | – | – | – | – | OC(CCN1CC=C(Cc2ccccc2)CC1)c1ccc(Cl)c(Cl)c1 (racemic) | 51 | – | –
